Published values pooled from the literature.
Lines come from different studies, so protocols differ.
Organism: Staphylococcus aureus
Effect on: microbial growth

`O=C(O)CN1C(=O)/C(=C/c2ccc(-c3ccc(N(c4ccccc4)c4ccccc4)cc3)c3ccccc23)NC1=S` has an MIC of greater than 1000 µg/mL (broth dilution; ATCC25923).
`Oc1ccc(Br)cc1-c1nc2ccccc2[nH]1` has an MIC of 64 µg/mL (broth dilution; ATCC29213 MSSA).
`CN(C)[C@@H]1C(O)=C(C(N)=O)C(=O)[C@@]2(O)C(O)=C3C(=O)c4c(O)cccc4[C@@](C)(O)[C@H]3C[C@@H]12` gave an MIC of 0.15 µM (broth dilution; 25923).
`CSc1nc(O)n2nccc2n1` has an MIC of greater than 128 µg/mL.
`O=C(CCCCCCCC[P+](c1ccccc1)(c1ccccc1)c1ccccc1)Nc1cc(O)c(O)c(O)c1.[Br-]` gave an MIC of 16 µg/mL (broth dilution; ATCC43300 MRSA; 18 h).
For `C=C(C/C=C(\C)CCC=C(C)C)CCC(C)(C)/C=C/CC/C(C)=C\CO[C@H](COP(=O)(O)O[C@H]1O[C@H](C(N)=O)[C@@](C)(O)[C@H](OC(N)=O)[C@H]1O[C@@H]1O[C@H](CO[C@@H]2O[C@H](CO)[C@@H](O)[C@H](O)[C@H]2O)[C@@H](O[C@@H]2O[C@H](C)[C@@H](O[C@@H]3O[C@H](C(=O)NC4=C(O)CCC4=O)[C@H](O)[C@H](O)[C@H]3O)[C@H](O)[C@H]2NC(C)=O)[C@H](O)[C@H]1NC(C)=O)C(=O)O`, the MIC was less than 0.75 µg/mL (broth dilution; 18 h).
For `CC(C)Oc1c(NC(=O)c2ccc(NC(=O)[C@H](CC(N)=O)NC(=O)c3ccc(NC(=O)c4ccc(NC(N)=O)cc4)cc3)cc2)ccc(C(=O)Nc2ccc(C(=O)O)cc2)c1O`, the MIC was 64 µg/mL (ATCC29213).
With `CCOc1ccc(-c2nc3cc(-c4nc5cc(N6CCN(C)CC6)ccc5[nH]4)ccc3[nH]2)cc1` the MIC was 2 to 4 µg/mL (broth dilution; 29213; 24 h).
With `Cc1cc(Nc2ncnc3ccc(NC4=NC(C)(C)CO4)cc23)ccc1Oc1ccn2ncnc2c1` the MIC was greater than 30 µM (NCTC8325).
`C/C=C(\C)c1cc(O)c(C)c(OC(=O)c2c(C)cc(O)c(Cl)c2O)c1` gave an MIC of 8 µg/mL (broth dilution; 745524).
For `Cc1ccc2nc(-c3c(F)cccc3Cl)[nH]c2c1`, the MIC was 64 µg/mL (broth dilution; ATCC29213 MSSA).
The MIC of `CNC(=O)c1ccccc1Sc1ccc2c(/C=C/c3ccccn3)n[nH]c2c1` is reported as greater than 30 µM (NCTC8325).
`O=C1NC(=S)N/C1=C\c1ccc(-c2ccc(N(c3ccccc3)c3ccccc3)cc2)c2ccccc12` gave an MIC of greater than 1000 µg/mL (broth dilution; ATCC43300).
The MIC of `O=C(Nc1ccc(Cc2ccccc2)cc1)Nc1ccc(Cl)c(C(F)(F)F)c1` is reported as 1 µM (NCTC8325; 24 h).
With `CC(C)(O/N=C(\C(=O)N[C@@H]1C(=O)N2C(C(=O)[O-])=C(C[n+]3ccccc3)CS[C@H]12)c1csc(N)n1)C(=O)O` the MIC was 64 µg/mL (broth dilution; MRSA; 18 h, clinical isolate).
The MIC of `COC(=O)c1sc(C(C)(C)C)cc1NC(=O)Nc1ccc(C)cc1` is reported as greater than 100 µM (NCTC8325).
With `Clc1ccccc1-c1nc2ccccc2[nH]1` the MIC was 64 µg/mL (broth dilution; ATCC29213 MSSA).
`C#CCCC1(CC(=O)Nc2ccccc2)N=N1` has an MIC of greater than 100 µM (NCTC8325).
`C[n+]1c(/C=C/c2ccc(O)cc2)cc(/C=C2\Sc3ccccc3N2CCCN2CCCC2)c2ccccc21.[I-]` has an MIC of 32 µg/mL (broth dilution; ATCCBAA44).
The MIC of `Cc1cccc(-c2nn3c(c2-c2ccnc4ccc(C(N)=O)cc24)CCC3)n1` is reported as greater than 30 µM (NCTC8325).
`CC(=O)NC[C@H]1CN(c2ccc(N3CCOCC3)c(F)c2)C(=O)O1` gave an MIC of 32 µM (broth dilution; MRSA NRS119; drug-resistant strain).
